Here are results for ten compounds from ChEMBL document CHEMBL4265929, “4-Hydroxy-1,2,3-triazole moiety as bioisostere of the carboxylic acid function: a novel scaffold to probe the orthosteric γ-aminobutyric acid receptor binding site” (Eur J Med Chem, 2018).

Molecules are shown by their SMILES. Where only a bound is given, the exact number is not on record here.

A short description of data set [1]: Displacement of [3H]muscimol from GABAA receptor in Sprague-Dawley rat brain synaptic membranes after 60 mins by Topcount scintillation counting method. In short, it runs like this:
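Synaptic membranes from male SPRD rat cortex and central hemispheres, washed four times (50 mM Tris-HCl pH 7.4, 48,000g, 4 °C). Membranes (70–80 µg protein) incubated with [3H]muscimol (5 nM final) and graded compound concentrations, 60 min, 0 °C. GF/C filtration, scintillation counting. Non-specific binding with 1.0 mM GABA. Triplicates, ≥3 experiments. IC50 converted to Ki (modified Cheng–Prusoff); mean pKi ± SEM.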

Data set [2] is described as follows: Ionization constant, pKa of the compound in KCl at pH 1.8 by potentiometric titration method. The class given is physicochemical. In short, it runs like this:
(§1)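 Potentiometric titration of about 1 mM aqueous compound, ionic strength 0.15 M KCl. Solution acidified to pH 1.8 with 0.5 N HCl, then titrated with standardized 0.5 N KOH to pH 12.2 at 25 °C under argon. pKa taken as mean of four titrations.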

Data set [3] in a line: Ionization constant, pKa of the compound. It is filed as physicochemical. In short, it runs like this: as §1
A short description of data set [4]: Ionization constant, pKa of the compound in methanol by diode array detection method. The class given is physicochemical.

As for `Oc1nnn(C2CCNCC2)c1Cc1ccc2ccccc2c1`, in data set [1], the Ki worked out at 2.4 µM and the pKi was 5.62.

`NCCc1nsnc1O`: in data set [1], the Ki is 75 µM and the pKi amounted to 4.13. In data set [2], the pKa came out at 4.54.

For `Oc1cn(C2CCNCC2)nn1`, in data set [1], the Ki came out at 55 µM and the pKi is given as 4.26. The same compound displayed a pKa in data set [2] of 6.51.

As for `Cn1nc(O)c(CCN)n1`, the Ki in data set [1] is more than 100 µM. The compound also came in with a pKa in data set [2] of 5.92.

In data set [1], `Oc1nn(C2CCNCC2)nc1Cc1ccc2ccccc2c1` gave a Ki of 3.3 µM and a pKi of 5.49.

`On1cc(C2CCNCC2)cn1` gave a Ki in data set [1] of 10 µM. For the same compound, in data set [3], the pKa was 5.4.

`Oc1cc(C2CCNCC2)[nH]n1` came in with an inhibition constant (Ki) in data set [1] of more than 100 µM. In data set [4], this compound displayed a pKa of 6.7.

For `Oc1nn(C2CCNCC2)nc1CCC(c1ccccc1)c1ccccc1`, the Ki in data set [1] was more than 100 µM.

As to `Oc1nnn(C2CCNCC2)c1CCC(c1ccccc1)c1ccccc1`, in data set [1], the Ki came out at 1.6 µM and the pKi is reported as 5.8.

`Oc1cnn(C2CCNCC2)n1` returned a Ki in data set [1] of more than 100 µM. Besides, the pKa in data set [2] worked out at 6.36.
